According to ChEMBL document CHEMBL3861962 (Eur J Med Chem, 2016):

How the values were obtained:
Cytochrome P450 3A4 = Cytochrome P450 3A4 (Homo sapiens, UniProt P08684); assay: Drug metabolism assessed as human recombinant CYP3A4-mediated metabolite formation by measuring parent compound remaining at 5 uM in presence of NADPH after 30 mins by LC-MS/MS analysis; format: ADME; details: recombinant enzyme, 0.5 h
Outline: (§1)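 Substrate at 5 μM final in 100 mM potassium phosphate, pH 7.4, incubated with human liver microsomes or baculovirus-expressed recombinant CYP3A4, 2D6 or 2C9. Reaction started with 1 mM NADPH and run 0, 15 and 30 min at 37 °C. Stopped with ice-cold acetonitrile containing labetalol internal standard, then centrifuged. Supernatant analysed by LC-MS/MS on a C18 column at 40 °C. Blank was enzyme without substrate.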

Cytochrome P450 2C9 = Cytochrome P450 2C9 (Homo sapiens, UniProt P11712); assay: Drug metabolism assessed as human recombinant CYP2C9-mediated metabolite formation by measuring parent compound remaining at 5 uM in presence of NADPH after 30 mins by LC-MS/MS analysis; format: ADME; details: recombinant enzyme, 0.5 h; outline: as §1
[1] = Retention time of the compound; format: physicochemical
Cytochrome P450 2D6 = Cytochrome P450 2D6 (Homo sapiens, UniProt P10635); assay: Drug metabolism assessed as human recombinant CYP2D6-mediated metabolite formation by measuring parent compound remaining at 5 uM in presence of NADPH after 30 mins by LC-MS/MS analysis; format: ADME; details: recombinant enzyme, 0.5 h; outline: as §1
[2] = Cytotoxicity against CHOK1 cells assessed as decrease in cell viability after 24 hrs by MTT assay; format: toxicity, cell-based, Cricetulus griseus; details: Chinese hamster, CHO-K1 cells
Outline: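 CHO-k1 cells grown in phenol-red-free DMEM/F-12 with 10% FBS, seeded at 20,000 cells/well and allowed to attach overnight. Exposure was 24 h to 0.1–200 μM, with DMSO as vehicle control. MTT at 1 mg/mL for 3 h at 37 °C, formazan dissolved in DMSO, absorbance read at 570 nm. Data given as % OD of vehicle control; IC50 taken from dose–response curve fits.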

[3] = biological target: T1, Endothelin-1 receptor (Homo sapiens) (UniProt P25101); assay: Agonist activity at ETA receptor in human SKNMC cells assessed as induction of Ca2+ mobilization at 1 nM by fluorimetric method relative to control; format: functional, cell-based; details: SK-N-MC
T1 sequence (whole entry): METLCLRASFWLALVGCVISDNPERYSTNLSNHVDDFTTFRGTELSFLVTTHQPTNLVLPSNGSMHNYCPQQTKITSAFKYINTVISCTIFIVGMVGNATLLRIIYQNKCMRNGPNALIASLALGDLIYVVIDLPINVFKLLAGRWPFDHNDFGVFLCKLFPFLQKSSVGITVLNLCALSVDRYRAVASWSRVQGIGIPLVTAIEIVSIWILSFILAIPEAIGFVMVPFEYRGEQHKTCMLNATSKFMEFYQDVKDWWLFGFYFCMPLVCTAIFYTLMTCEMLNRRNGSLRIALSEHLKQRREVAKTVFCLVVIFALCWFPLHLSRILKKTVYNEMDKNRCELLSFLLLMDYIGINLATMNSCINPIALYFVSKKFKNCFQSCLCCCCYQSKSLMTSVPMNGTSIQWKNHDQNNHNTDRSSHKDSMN
Outline: (§2)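 ETA functional assay run by Cerep in human neuroblastoma SK-N-MC cells at 22 °C with fluorimetric read-out. Test solutions were 1, 10, 100 and 1000 nM. Agonist response is given as % of the control response to 100 nM endothelin-1. For antagonist mode, inhibition is given as % of the control endothelin-1 agonist response, with BQ-123 as reference antagonist.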

[4] = biological target: T1, Endothelin-1 receptor (Homo sapiens); assay: Agonist activity at ETA receptor in human SKNMC cells assessed as induction of Ca2+ mobilization at 10 nM by fluorimetric method relative to control; format: functional, cell-based; details: SK-N-MC; outline: as §2
[5] = biological target: T1, Endothelin-1 receptor (Homo sapiens); assay: Agonist activity at ETA receptor in human SKNMC cells assessed as induction of Ca2+ mobilization at 100 nM by fluorimetric method relative to control; format: functional, cell-based; details: SK-N-MC; outline: as §2
[6] = biological target: T2, Endothelin receptor type B (Homo sapiens) (UniProt P24530); assay: Agonist activity at human recombinant ETB receptor expressed in CHOK1 cells assessed as induction of Ca2+ mobilization at 1 nM by fluorimetric method relative to control; format: functional, cell-based; details: CHO-K1
T2 sequence (whole entry): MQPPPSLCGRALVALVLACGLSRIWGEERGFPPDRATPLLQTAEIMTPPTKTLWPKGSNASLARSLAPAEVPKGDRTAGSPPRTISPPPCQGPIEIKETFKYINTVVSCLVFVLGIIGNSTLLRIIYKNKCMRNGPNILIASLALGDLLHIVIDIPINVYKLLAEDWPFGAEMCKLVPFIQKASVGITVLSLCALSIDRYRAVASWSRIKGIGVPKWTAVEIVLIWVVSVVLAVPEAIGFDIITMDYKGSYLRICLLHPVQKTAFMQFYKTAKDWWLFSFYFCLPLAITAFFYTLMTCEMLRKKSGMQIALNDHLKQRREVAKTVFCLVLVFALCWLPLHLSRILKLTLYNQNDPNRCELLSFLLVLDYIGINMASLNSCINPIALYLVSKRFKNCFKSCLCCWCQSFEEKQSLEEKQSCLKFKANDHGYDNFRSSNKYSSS
Outline: as §2, with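 “ETB” for “ETA”, “recombinant CHO-k1” for “neuroblastoma SK-N-MC”, “BQ-788” for “BQ-123”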

[7] = biological target: T2, Endothelin receptor type B (Homo sapiens); assay: Agonist activity at human recombinant ETB receptor expressed in CHOK1 cells assessed as induction of Ca2+ mobilization at 100 nM by fluorimetric method relative to control; format: functional, cell-based; details: CHO-K1
Outline: as §2, with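 “ETB” for “ETA”, “recombinant CHO-k1” for “neuroblastoma SK-N-MC”, “BQ-788” for “BQ-123”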

[8] = biological target: T1, Endothelin-1 receptor (Homo sapiens); assay: Antagonist activity at ETA receptor in human SKNMC cells assessed as inhibition of endothelin-1-mediated Ca2+ mobilization at 1 nM by fluorimetric method relative to control; format: functional, cell-based; details: SK-N-MC; outline: as §2
[9] = biological target: T1, Endothelin-1 receptor (Homo sapiens); assay: Antagonist activity at ETA receptor in human SKNMC cells assessed as inhibition of endothelin-1-mediated Ca2+ mobilization at 10 nM by fluorimetric method relative to control; format: functional, cell-based; details: SK-N-MC; outline: as §2
[10] = biological target: T1, Endothelin-1 receptor (Homo sapiens); assay: Antagonist activity at ETA receptor in human SKNMC cells assessed as inhibition of endothelin-1-mediated Ca2+ mobilization at 100 nM by fluorimetric method relative to control; format: functional, cell-based; details: SK-N-MC; outline: as §2
[11] = biological target: T2, Endothelin receptor type B (Homo sapiens); assay: Antagonist activity at human recombinant ETB expressed in CHOK1 cells assessed as inhibition of endothelin-1-mediated Ca2+ mobilization at 1 nM by fluorimetric method relative to control; format: functional, cell-based; details: CHO-K1
Outline: as §2, with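 “ETB” for “ETA”, “recombinant CHO-k1” for “neuroblastoma SK-N-MC”, “BQ-788” for “BQ-123”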

[12] = biological target: T2, Endothelin receptor type B (Homo sapiens); assay: Antagonist activity at human recombinant ETB expressed in CHOK1 cells assessed as inhibition of endothelin-1-mediated Ca2+ mobilization at 10 nM by fluorimetric method relative to control; format: functional, cell-based; details: CHO-K1
Outline: as §2, with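 “ETB” for “ETA”, “recombinant CHO-k1” for “neuroblastoma SK-N-MC”, “BQ-788” for “BQ-123”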

[13] = biological target: T2, Endothelin receptor type B (Homo sapiens); assay: Antagonist activity at human recombinant ETB expressed in CHOK1 cells assessed as inhibition of endothelin-1-mediated Ca2+ mobilization at 100 nM by fluorimetric method relative to control; format: functional, cell-based; details: CHO-K1
Outline: as §2, with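 “ETB” for “ETA”, “recombinant CHO-k1” for “neuroblastoma SK-N-MC”, “BQ-788” for “BQ-123”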

Endothelin-1 receptor = biological target: T3, Endothelin-1 receptor (Homo sapiens, UniProt P25101); assay: Antagonist activity at ETA receptor in human SKNMC cells assessed as inhibition of endothelin-1-induced Ca2+ mobilization by fluorimetric method
T3 sequence (P25101 whole entry): T1 sequence (whole entry)

Sequence of Cytochrome P450 2D6 (P10635 whole entry): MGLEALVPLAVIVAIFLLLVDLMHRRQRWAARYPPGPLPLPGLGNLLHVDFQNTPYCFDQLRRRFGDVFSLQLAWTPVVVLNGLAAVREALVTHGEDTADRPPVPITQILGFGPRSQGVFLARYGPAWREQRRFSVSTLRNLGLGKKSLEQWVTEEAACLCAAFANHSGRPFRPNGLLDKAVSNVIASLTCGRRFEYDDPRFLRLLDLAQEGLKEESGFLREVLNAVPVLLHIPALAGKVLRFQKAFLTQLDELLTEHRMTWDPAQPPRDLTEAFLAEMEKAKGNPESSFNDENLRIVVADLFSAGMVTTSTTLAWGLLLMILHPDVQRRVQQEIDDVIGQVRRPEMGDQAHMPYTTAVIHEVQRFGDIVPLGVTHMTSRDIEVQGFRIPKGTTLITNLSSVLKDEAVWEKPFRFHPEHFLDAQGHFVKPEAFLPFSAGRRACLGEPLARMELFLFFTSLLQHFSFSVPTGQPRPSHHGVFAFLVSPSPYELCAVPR
Sequence of Cytochrome P450 3A4 (P08684 whole entry): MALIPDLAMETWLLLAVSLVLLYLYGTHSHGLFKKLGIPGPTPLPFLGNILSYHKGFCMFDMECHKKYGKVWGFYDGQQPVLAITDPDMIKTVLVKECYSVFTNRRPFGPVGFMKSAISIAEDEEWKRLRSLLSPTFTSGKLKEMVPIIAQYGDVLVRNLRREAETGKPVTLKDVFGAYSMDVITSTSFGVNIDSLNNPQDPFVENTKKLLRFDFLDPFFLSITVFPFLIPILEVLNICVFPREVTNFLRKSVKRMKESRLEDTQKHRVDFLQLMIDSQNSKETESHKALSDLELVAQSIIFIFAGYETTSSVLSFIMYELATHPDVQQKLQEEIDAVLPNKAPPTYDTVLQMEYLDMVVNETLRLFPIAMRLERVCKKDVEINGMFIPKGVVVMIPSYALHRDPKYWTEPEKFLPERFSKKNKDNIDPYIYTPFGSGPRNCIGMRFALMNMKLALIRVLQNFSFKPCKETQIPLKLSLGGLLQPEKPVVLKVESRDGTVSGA
Sequence of Cytochrome P450 2C9 (P11712 whole entry): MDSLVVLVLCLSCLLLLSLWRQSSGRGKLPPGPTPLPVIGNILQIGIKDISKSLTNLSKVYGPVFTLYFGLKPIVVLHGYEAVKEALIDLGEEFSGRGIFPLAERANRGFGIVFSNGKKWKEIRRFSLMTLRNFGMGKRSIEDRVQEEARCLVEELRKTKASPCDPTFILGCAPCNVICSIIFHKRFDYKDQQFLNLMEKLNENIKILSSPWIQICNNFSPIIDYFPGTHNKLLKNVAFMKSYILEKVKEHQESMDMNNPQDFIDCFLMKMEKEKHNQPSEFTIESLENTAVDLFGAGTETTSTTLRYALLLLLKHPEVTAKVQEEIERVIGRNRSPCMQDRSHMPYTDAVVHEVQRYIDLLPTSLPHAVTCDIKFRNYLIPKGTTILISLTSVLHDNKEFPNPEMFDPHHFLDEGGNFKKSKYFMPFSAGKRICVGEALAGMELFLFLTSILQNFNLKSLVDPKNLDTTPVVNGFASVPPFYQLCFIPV

Row | Compound | Stability (Cytochrome P450 3A4) [%] | Stability (Cytochrome P450 2C9) [%] | Retention_time [1] [min] | Stability (Cytochrome P450 2D6) [%] | IC50 at 24 h [2] [µM] | Activity [3] [%] | Activity [4] [%] | Activity [5] [%] | Activity [6] [%] | Activity [7] [%] | inhibition [8] [%] | inhibition [9] [%] | inhibition [10] [%] | inhibition [11] [%] | inhibition [12] [%] | inhibition [13] [%] | IC50 (Endothelin-1 receptor) [µM]
1 | COc1ccccc1Oc1c(NS(=O)(=O)c2ccc(C(OC)(C(F)(F)F)C(F)(F)F)cc2)nc(-c2ncccn2)nc1OCCO | 19.2 | 100 | 5.48 | > 99 | 153 | 0 | 0 | 0 | 0 | 0 | -1 | 13 | 26 | 4 | 5 | 11 | 693
2 | COc1ccccc1Oc1c(NS(=O)(=O)c2ccc(C(F)(C(F)(F)F)C(F)(F)F)cc2)nc(-c2ncccn2)nc1OCCO | 16.3 | 100 | 5.6 | > 99 | 159 | 0 | -1 | -1 | 0 | -1 | -5 | 20 | 55 | -5 | 16 | 8 | 0.0754
